High-throughput results deposited in PubChem BioAssay by The Scripps Research Institute Molecular Screening Center.
PRMT1 inh: PRMT1 methyltransferase inhibitors, primary screen, biochemical, fluorescence polarization. recombinant PRMT1, activity-based probe fluorescence polarization. inhibition, % at 2.79 µM. 370,000 tested, 1.3% active. AID 652257, 2013;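 active = inhibition above about 21% made by adding two undisclosed values, limit read from the data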
HTRA1 inhibitor: HTRA1 serine protease inhibitors, primary screen, biochemical, fluorescence polarization, HTS | Q92743 | 340,000 tested, 0.5% active | inhibition, % at 5.96 µM | recombinant HTRA1, FP-rhodamine activity-based probe; in the data active = inhibition above about 36%;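 note: 0% = enzyme with DMSO and 100% = wells lacking enzyme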
mABHD4 FP: ABHD4 inhibitors, primary screen, biochemical, fluorescence polarization, mouse. (Lyso)-N-acylphosphatidylethanolamine lipase (Mus musculus), Q8VD66. inhibition, % at 8.92 µM. AID 720543, 2013. 370,000 tested, 0.54% active. purified mABHD4, FP-Rh probe fluorescence polarization;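 active = inhibition exceeding the mean over every tested compound plus 3 SD, cut at about 30% in these data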;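 note: 0% = plate median of compound wells and 100% = S159A mutant with DMSO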
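System: mouse ABHD4 enzyme, wild type / Medium: HEPES pH 7.0, NaCl, Pluronic buffer / Reagent: FP-Rh activity-based fluorescent probe / Control set: S159A mutant high control, sample median low control / Detection: fluorescence polarization with parallel and perpendicular emission, 525/598 nm / Schedule: 45 min + 60 min at 25 °C / Compound dosing: 8.92 µM, single dose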
TCR-CD3 inh: inhibitors of human TCR-CD3 interaction, primary screen, biochemical, fluorescence, TAMRA-labeled TCR probe. T-cell receptor (TCR). inhibition, % at 9.4 µM. 360,000 tested, 0.37% active. AID 651800, 2012; in the data active = inhibition above about 19%;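 note: recombinant mutant TCR 2C K166C tagged with TAMRA read by polarization; 0% = receptor in buffer alone and 100% = receptor with positive control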
rCAG RNA binder: binders of r(CAG) RNA repeats, primary screen, biochemical, fluorescence; r(CAG) RNA repeat, TO-PRO-1 dye displacement fluorescence; inhibition, % at 3 µM; 370,000 tested, 1.3% active; AID 651821, 2012;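 active = inhibition above the plate cutoff, the mean of all test compounds on that plate plus 3 SD, cut at about 35% in these data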;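 note: 0% = DMSO alone and 100% = 100 µM mitoxantrone as full dye displacement; higher means more dye released from RNA so lower well fluorescence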
SIAE primary: human SIAE inhibitors, primary screen, biochemical, fluorescence polarization, FP-Rh probe, 1536-well HTS | Sialate O-acetylesterase (Homo sapiens), Q9HAT2 | SIAE FP-Rh probe binding | inhibition, % at 9.66 µM | 370,000 tested, 0.69% active;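 active = inhibition above a cutoff: mean of compounds within the control limits plus 3 SD of those, cut at about 17% in these data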;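 note: 0% = plate median of compound wells and 100% = probe without SIAE protein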
* = called active by the depositor; . = no result shown; ! = a repeat was not active. Compounds with a hit are over-represented: about 3.5% of the library has one in this group of screens.

SMILES	PRMT1 inh	HTRA1 inhibitor	mABHD4 FP	TCR-CD3 inh	rCAG RNA binder	SIAE primary
CC1(C)CC[C@]2(C(=O)n3ccnc3)CC[C@]3(C)[C@H](C(=O)C=C4[C@@]5(C)C=C(C#N)C(=O)C(C)(C)[C@@H]5CC[C@]43C)[C@@H]2C1	1	-18	7	1	53*	-5
O=C1CC(N2CCOCC2)C(=O)N1c1cc(Cl)cc(Cl)c1 (stereo not drawn)	7	-16	-8	-6	10	1
CCOC(=O)c1sc(N)c(C(=O)OC)c1C	-4	3	3	3	-1	5
O=C(NCc1ccccc1)OCCN1C(=O)CCC12CCC(c1ccc(Cl)cc1)CC2 (stereo not drawn)	0	.	-1	.	-1	-6
O=C1OC(c2cccs2)=N/C1=C/c1ccc(-c2cccc(C(=O)O)c2)o1	19	-12	9	3	18	-4
O=C(/C=C/c1ccco1)NC(=S)Nc1ccccc1O	21*	.	18	16	33	8
CC(C)(C)NC(=O)C(c1ccc(-c2ccccc2)cc1)n1c(=O)c(-c2ccco2)nc2ccccc21 (stereo not drawn)	3	.	-1	5	37*	-13
Cc1nc2cc3ccccc3cc2s1	2	0	2	-4	-1	-3
Cc1ccc(S(=O)(=O)Nc2ccccc2)cc1[N+](=O)[O-]	-2	1	-2	3	1	-4
O=C1NCCCC2c3c(cc(Br)c(O)c3Br)OC12N1CCCCC1 (stereo not drawn)	79*	6	27	7	1	4
Cc1nc2sc(C(=O)NCc3ccc4c(c3)OCO4)c(N)c2c(C)c1Cl	22*	.	-3	.	13	-1
O=[N+]([O-])c1ccc(SCCc2ccncc2)cc1	24*!	3	5	3	-2	-4
CCn1c(=S)sc2c(=O)[nH]c(SCC(=O)Nc3cc(OC)ccc3OC)nc21	5	-25	-7	3	76*	1
CCOC(=O)c1sc2nc(CC(=O)OC)nc(NCc3ccco3)c2c1C	22*	25	15	0	15	9
COc1ccc(Br)cc1C(=O)Nc1ccc(N2CCCC2)cc1	-2	6	15	19*	18	9
Nc1ccc2cccc(O)c2c1	2	28	48*	-7	15	5
CCOC(=O)COc1ccc(Br)cc1/C=C/c1[nH]c(=O)[nH]c(=O)c1[N+](=O)[O-]	5	-3	-4	-1	77*	-12
C/C(=N\NC(=O)CNc1ccc(F)cc1)c1cc2ccccc2o1	-2	-13	2	-1	7	9
Cc1cc(N/N=C/c2ccc(O)cc2O)nc(N2CCOCC2)n1	1	-2	2	1	-1	10
Fc1ccc(NC(=S)NN=Cc2ccccc2Cl)cc1	2	-20	-2	-4	5	5
CCc1c(Cc2ccccc2)ncn1CCc1ccccc1OC	1	.	0	6	4	0
Cc1cccc(OCCCC(=O)Nc2nccs2)c1C	-2	-5	-1	-1	5	10
Fc1ccccc1C1CC(c2ccco2)=Nc2ccccc2S1 (stereo not drawn)	71*	-2	-4	-9	11	-1
CC(=O)N(C1=C(Cl)C(=O)c2ccccc2C1=O)C1CCCCC1	92*	12	11	0	-2	12
C[C@@H](N)P(=O)(O)C[C@H](Cc1ccccc1)C(=O)O	-11	.	-4	.	0	-5
CCC1CCCCN1C(=S)NN=C(C)c1ccccn1 (stereo not drawn)	24*	.	5	-2	1	-2
